Most compounds without a hit are left out; they make up all but 2.4% or so of the library.
CendR NRP1 mod: modulators of CendR peptide binding to human neuropilin-1; O14786; actives 0.85% (n = 360,000); FAM-RPARPAR peptide binding to NRP-1, fluorescence polarization; inhibition, % at 25 µM; AID 602438;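 active = inhibition or corrected inhibition above about 18%, plus a signal ratio from 0.5 to 1.5, limit read from the data, passing the limit was not always enough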
MT1-MMP act inh: blocks activation of human MT1-MMP; P50281; HT1080 RFP-PRO-GFP cells, GFP/RFP ratio fluorescence, overnight; percent of plate control window, DMSO zero; AID 651647; actives 0.061% (n = 360,000); GFP/RFP ratio change, % at 20 µM;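 active = GFP/RFP ratio change of at least 30% with cell ATP level not reduced by more than half and red fluorescence within 50% of control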
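Assay system: HT1080 RFP-PRO-GFP cells. Benchmarks: DMSO vehicle wells and RFP-L50D-GFP reporter cell wells. Times: overnight cell settling, then overnight compound exposure, 37 °C, 5% CO2. Compound: 20 µM single dose, 1% DMSO. Read-out basis: GFP/RFP fluorescence ratio.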
SENP1 inh: SENP1 (human) catalytic domain inhibition. Q9P0U3. recombinant SENP1 catalytic domain, CyPet-SUMO1-YPet FRET cleavage. inhibition, % at 10 µM. actives 0.21% (n = 360,000). AID 624204;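 active = inhibition at least 30% at 10 µM, raw YFP signal under a set limit, fluorescence ratio 0.5 to 1.5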;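 also: 0% = enzyme with DMSO and 100% = no enzyme wells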
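Test system: recombinant human SENP1 catalytic domain, His6-tagged / Medium: pH 8 Tris buffer with EDTA, NaCl, BME, BSA, NP40, catalase / Also added: SUMO1 FRET substrate flanked by Cypet and Ypet, 25 nM / Times: 50 min reaction at room temperature / Signal: FRET, CFP and YFP emission / Control set: no-enzyme low control and enzyme-plus-DMSO high control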
Myeloid diff 2: myeloid differentiation induction. ER-HoxA9 myeloid progenitors, lysozyme-GFP differentiation, flow cytometry. calls only at 10 µM. actives 1% (n = 360,000). AID 624256;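 active = normalized GFP-positive differentiation at or above the plate's own cutoff, the solvent-only control mean plus 3 SD; inconclusive = no clear call, values can overlap the other calls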;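 also: cells exposed to compound for four days before flow analysis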
MIN6 prolif: induces beta-cell replication in MIN6 cells; actives 0.29% (n = 330,000); proliferation, % at 10 µM; MIN6 cells proliferation, ATPlite luminescence, 48 h; cells starved in 0.2% serum; 100% = growth in 10% serum;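 active = compounds whose signal lies at least 3.5 SD above the mean of all wells on their plate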;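 also: 0% = DMSO-treated cells in low-serum medium and 100% = 10% serum control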
DAGLB inh: diacylglycerol lipase beta (human) inhibition; Q8NCG7; HEK293T DAGLB membrane lysate, EnzChek fluorogenic substrate; inhibition, % at 5.17 µM; actives 0.059% (n = 340,000); in the data active = inhibition above about 34%;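 also: 0% = enzyme with vehicle and 100% = wells lacking enzyme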
Target sequence (Q8NCG7 whole entry, looked up): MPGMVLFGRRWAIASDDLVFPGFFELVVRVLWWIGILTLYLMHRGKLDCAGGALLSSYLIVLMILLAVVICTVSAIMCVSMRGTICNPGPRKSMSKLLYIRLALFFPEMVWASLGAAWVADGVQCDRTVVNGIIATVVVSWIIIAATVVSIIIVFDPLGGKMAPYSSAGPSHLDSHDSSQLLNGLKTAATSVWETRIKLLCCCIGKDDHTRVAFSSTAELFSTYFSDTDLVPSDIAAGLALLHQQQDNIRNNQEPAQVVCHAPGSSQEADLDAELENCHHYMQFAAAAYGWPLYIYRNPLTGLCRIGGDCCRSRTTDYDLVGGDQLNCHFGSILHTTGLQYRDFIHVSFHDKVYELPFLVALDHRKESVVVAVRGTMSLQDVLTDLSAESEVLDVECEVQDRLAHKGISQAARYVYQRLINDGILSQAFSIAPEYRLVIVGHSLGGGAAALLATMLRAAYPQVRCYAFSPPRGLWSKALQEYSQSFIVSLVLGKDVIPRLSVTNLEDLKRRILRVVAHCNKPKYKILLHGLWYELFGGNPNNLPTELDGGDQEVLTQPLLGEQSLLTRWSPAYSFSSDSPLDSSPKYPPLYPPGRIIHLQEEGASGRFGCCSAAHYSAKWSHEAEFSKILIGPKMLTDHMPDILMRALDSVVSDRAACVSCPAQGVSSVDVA
Myeloid diff CP1: compounds promoting myeloid differentiation | shares compounds with Myeloid diff 2 | ER-HoxA9 myeloid progenitors, GFP/Mac1 double-positive flow | calls only | actives 2% (n = 2,300) | AID 651706;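 active = share of green or green-and-red cells above 9 and 9% in run 1 or 4 and 3% in run 2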
GFP autofluor: compound fluorescence in myeloid differentiation counter-screen | actives 7.4% (n = 2,300) | fluorescence response, % (test concentration not listed) | shares compounds with Myeloid diff 2 | ER-HoxA9 myeloid progenitors, no estrogen, GFP autofluorescence flow cytometry; vehicle wells 0%, positive control 100%;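 active = over 5% cells positive for green fluorescent reporter, or over 2% positive for both it and APC stain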;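 also: range taken on the double positive population between DMSO and positive control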
Numbers without * were called inactive; i = inactive; u = inconclusive; x = no result shown; + = active, no number.

SMILES	CendR NRP1 mod	MT1-MMP act inh	SENP1 inh	Myeloid diff 2	MIN6 prolif	DAGLB inh	Myeloid diff CP1	GFP autofluor
CCCC1=[N+](CC(=O)c2ccc(Br)cc2)CCn2cccc21	-12.1	-82.2	-0.3	i	-3.4	3.8	i	3.4
Cc1ccc(CCNC(=O)CCn2ccc3cc(S(=O)(=O)N4CCCC4)ccc32)cc1	-2.5	-0.4	-2.2	u	-1.1	0.1	x	x
Cc1ccccc1S(=O)(=O)Cc1ccc(C(=O)NCCCN(C)Cc2ccccc2)o1	3.6	0.0	-2.3	i	1.2	3.1	x	x
Cc1ccc(S(=O)(=O)c2cc3c(=O)n4ccccc4nc3n(Cc3ccco3)c2=N)cc1	-62.8	-14.4	-31.1	i	-6.2	7.4	i	0.0
CCc1ccccc1N(CC(=O)NC1CCCC1)C(=O)CNC(=O)c1cccs1	4.0	-3.6	-1.0	i	-2.0	-1.7	x	x
O=C(COc1coc(CN2CCc3ccccc3C2)cc1=O)Nc1cccc(Cl)c1	-13.1	-0.1	-13.2	i	-3.7	-4.2	x	x
Cc1ccc(Oc2ccc(-c3nc(N)nc(N)n3)cc2)cc1	1.8	2.3	-2.9	+	0.3	1.7	i	0.0
COc1cccc(-c2csc(N3CCN(CC(=O)Nc4ccc5c(c4)OCO5)CC3)n2)c1	-2.9	-6.0	-7.1	i	-4.5	-1.6	i	0.4
COc1ccc([C@H]2N[C@]3(CCCN(Cc4cccn4C)C3=O)[C@H]3C(=O)N(Cc4ccccc4)C(=O)[C@@H]23)cc1	1.2	-22.1	-0.3	i	x	-0.7	i	0.9
c1ccc(Nc2cccc3ccccc23)cc1	2.4	4.4	-14.2	i	-2.3	-2.2	i	0.0
O=C(Nc1ccccc1N1CCOCC1)c1ccc([N+](=O)[O-])o1	-3.6	1.4	-0.3	i	-6.0	-0.1	i	0.0
CCN(CC)S(=O)(=O)c1ccc2oc(SCC(=O)Nc3cc(C)on3)nc2c1	11.7	9.1	-0.6	+	-7.3	-0.6	i	0.7
COc1cccc(Cn2nnc(C(=O)Nc3cc(C)ccc3OC)c2N)c1	-5.2	2.9	1.1	+	-2.5	-2.5	i	88.0*
COc1cccc(-c2cnc3c(NC=O)cc(-c4cccc(C(=O)N(C)C)c4)cn23)c1	-44.3	2.3	-28.9	i	x	x	x	x
N/C(Cc1cccc2ccccc12)=N\OC(=O)COc1ccccc1	-15.5	-2.7	7.5	i	-2.3	-7.3	i	0.4
CC(C)N(C(=O)[C@H]1C[C@H](CC(=O)NCc2cccc(C(F)(F)F)c2)C(=O)N2CCc3c([nH]c4cc(-c5ccco5)ccc34)[C@]12C)C(C)C	-8.7	-4.3	-15.9	u	x	1.4	i	0.4
N#CCCn1c(-c2nonc2NC(=O)c2ccccc2Cl)nc2ccccc21	-7.3	3.2	-0.8	i	1.4	1.3	x	x
O=C(N/N=C/c1ccncc1)c1ccccc1OCc1ccc(Br)cc1	-8.6	-1.9	1.4	i	-1.2	-1.1	i	0.0
Cc1c2ccccc2nc2c(F)c(NCCO)c(F)c(F)c12	129.9	-33.9	-30.0	+	-3.9	-2.6	i	78.0*
O=C(NC1CC1)C1CCN(Cc2cnn(-c3ccccc3)c2-n2cccc2)CC1	-7.5	-0.1	-3.7	+	-1.2	-0.5	i	0.9
Cn1c(=O)c2cc(NC(=O)NCc3ccc(F)cc3)ccc2n1C/C=C/c1ccccc1	-10.9	9.8	2.8	+	x	x	+	0.0
CC1(C)CNC(=O)C=C(c2ccccc2)C1	15.8	7.2	-56.7	+	-2.8	-1.5	i	0.0
C#CCn1cc2c(c1-c1ccccc1)c(=O)n(C)c(=O)n2C	-13.5	6.7	-0.7	i	x	-0.3	x	x
CCN(CC)c1ccc(C=C(c2nnnn2-c2ccc(C)cc2)c2nnnn2-c2ccc(C)cc2)cc1	-65.0	-40.1	-24.9	i	1.0	-6.3	i	1.5
CN1C[C@@H]2[C@@H]3C(=O)N(Cc4ccccc4)C(=O)[C@@H]3[C@](Cc3ccccc3)(C1=O)N2C(=O)c1ccccc1	-3.0	-1.9	-10.6	i	x	-2.1	x	x
SMILES	CendR NRP1 mod	MT1-MMP act inh	SENP1 inh	Myeloid diff 2	MIN6 prolif	DAGLB inh	Myeloid diff CP1	GFP autofluor
O=C(Oc1ccc([N+](=O)[O-])cc1)C1CC(=O)N(c2ccc3c(c2)OCCO3)C1 (stereo unspecified)	8.4	-6.2	-4.6	i	-1.5	-2.0	x	x
CCCC1=[N+](CC(=O)c2ccccc2)CCn2cccc21	-11.6	-13.0	24.0	i	-5.5	-1.8	i	3.3
COc1ccc(-n2c(N)c(C(=O)NCc3ccco3)c3nc4ccccc4nc32)c(OC)c1	-25.7	-2.3	-47.8	+	-1.0	0.0	i	3.7
CCn1nnnc1SCC(=O)N1CCCc2ccccc21	-3.4	-11.3	1.6	i	-0.6	1.4	i	0.2
Cc1cccc(C(=O)NC2CCN(C(=O)N3CCOCC3)CC2)c1	6.8	-1.1	2.0	+	-3.3	0.0	i	0.0
CCCS(=O)(=O)NC(=O)C1(C)CCCN(C(=O)c2ccccc2OC)C1 (stereo unspecified)	-10.2	4.6	3.6	i	x	x	x	x
COc1cc2c(cc1OC)C(c1cc3ccccc3oc1=O)=NC(C)(C)C2	5.0	-2.7	-1.7	i	-0.8	3.7	i	0.3
CC(C)(C=O)Cc1cc(C(C)(C)C)c(O)c(C(C)(C)C)c1	-2.3	-0.2	-0.7	i	1.6	-6.9	x	x
CC1CCN(C(=O)COC(=O)c2cc([N+](=O)[O-])ccc2N2CCOCC2)CC1	0.9	3.8	1.0	i	3.7	-2.5	x	x
O=C(C[n+]1cccc2ccccc21)c1ccccc1	-1.1	-3.6	11.8	i	0.3	0.3	x	x
CCCN1Cc2cccc(C(=O)Nc3ccc4c(c3)OCCO4)c2C1=O	2.1	2.7	-0.3	i	3.1	-8.8	x	x
COc1ccc(S(=O)(=O)N(c2onc(C)c2Cl)S(=O)(=O)c2ccc(OC)cc2)cc1	-0.2	-2.5	0.8	i	0.0	-1.3	i	0.4
O=[N+]([O-])c1ccc(/C=[N+](\[O-])[C@@H]2CCCC[C@@H]2/[N+]([O-])=C/c2ccc([N+](=O)[O-])o2)o1	0.0	5.0	-8.8	+	-6.8	1.4	i	0.0
O=C(NC1CCCCCC1)c1ccc(CS(=O)Cc2cccc(Cl)c2)o1 (stereo unspecified)	2.0	3.1	0.3	i	5.5	-3.1	x	x
O=C(O)C1CCC2CCCC21 (stereo unspecified)	18.2	6.8	-3.3	i	x	x	x	x
